From PubChem BioAssay
Hits are enriched below; roughly 3.1% of the tested compounds scored in any of these assays.
HSF-1 act = increases HSF-1 driven luciferase reporter signal; NIH3T3-HGL HSF-1 luciferase reporter, MG132, 8 h; 100% = twice DMSO control signal; activation, % at 9 µM; 1.7% of 300,000 active; AID 504408;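 active means mean replicate activation of at least 50% with a set share of replicates each reaching 50%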;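 further: 0% = median of the neutral control wells and 100% = twice that signal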
HSF1 inhib = HSF1 inhibition. activity change, negative = inhibition, % at 7.5 µM (by protocol). NIH3T3-HGL HSE-luciferase, MG132-induced, luminescence 8 h; hits give low values. 0.77% of 300,000 active;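 active means more than half of replicate wells show activity change below -50%, luminescence cut by over half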;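 further: luciferase reports HSF-1 transcriptional activity via heat shock element; 0% = median of DMSO wells and -100% = zero luminescence signal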
HSP90 inh = inhibitors of HSP90 luciferase refolding in rabbit reticulocyte lysate; luciferase refolding luminescence, 3 h; inhibition, % at 5.6 µM; 0.91% of 290,000 active;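 active means inhibition above the screen-wide mean plus 3 SD, computed separately per campaign, cut at about 16% in these data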;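 further: 0% = DMSO wells and 100% = 60 µM geldanamycin wells; inhibitors lower the luminescence because luciferase stays unfolded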
TbHK1 inh = blocks Trypanosoma brucei hexokinase 1 activity | recombinant TbHK1, G6PDH-coupled NADH A340 | inhibition, % at 10 µM | 0.11% of 220,000 active | AID 1430;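 active means inhibition of 50% or more in the single-dose primary screen; inactive means inhibition below 50%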
HKDC1 inhibitor = blocks human hexokinase HKDC1 activity. recombinant HKDC1, G6PDH/diaphorase resazurin coupled fluorescence. inhibition, % at 20 µM. 0.16% of 340,000 active;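 active means inhibition above about 35% when tested at 20 µM, limit read from the data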;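 further: plate controls were DMSO wells with enzyme for no effect and DMSO wells lacking enzyme for full effect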
Target sequence (Q2TB90 whole entry, looked up): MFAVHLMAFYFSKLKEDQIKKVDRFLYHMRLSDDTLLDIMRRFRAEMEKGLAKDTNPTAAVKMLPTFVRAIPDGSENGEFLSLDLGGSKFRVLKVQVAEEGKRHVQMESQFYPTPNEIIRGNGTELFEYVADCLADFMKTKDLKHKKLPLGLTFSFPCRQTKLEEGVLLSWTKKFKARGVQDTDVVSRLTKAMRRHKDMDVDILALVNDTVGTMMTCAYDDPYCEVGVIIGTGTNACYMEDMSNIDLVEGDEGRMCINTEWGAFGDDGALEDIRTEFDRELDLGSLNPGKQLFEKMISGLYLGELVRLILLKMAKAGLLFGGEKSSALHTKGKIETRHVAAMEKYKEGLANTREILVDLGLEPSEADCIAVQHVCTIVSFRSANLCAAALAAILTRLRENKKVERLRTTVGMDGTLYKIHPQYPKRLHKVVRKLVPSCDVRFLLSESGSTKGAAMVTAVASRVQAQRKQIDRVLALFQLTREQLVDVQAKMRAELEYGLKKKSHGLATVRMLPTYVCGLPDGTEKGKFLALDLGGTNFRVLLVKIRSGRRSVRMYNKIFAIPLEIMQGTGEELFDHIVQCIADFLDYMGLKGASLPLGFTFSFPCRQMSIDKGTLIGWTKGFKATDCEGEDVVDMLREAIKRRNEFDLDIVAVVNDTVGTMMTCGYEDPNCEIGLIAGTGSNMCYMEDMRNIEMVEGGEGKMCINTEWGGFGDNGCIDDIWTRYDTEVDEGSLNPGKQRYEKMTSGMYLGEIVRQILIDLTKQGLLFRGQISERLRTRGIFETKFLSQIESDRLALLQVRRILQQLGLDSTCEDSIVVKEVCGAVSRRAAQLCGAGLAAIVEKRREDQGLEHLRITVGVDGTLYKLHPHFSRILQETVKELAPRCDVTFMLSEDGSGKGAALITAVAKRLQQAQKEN
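test system = in-house recombinant HK5 (HKDC1) enzyme | amount = HKDC1 at 5 µg/mL | control set = DMSO-enzyme wells negative, buffer-substituted wells positive | compound = one dose of 20 µM, 1% DMSO | schedule = reaction time 90 min, room temperature, protected from light | technique = resorufin fluorescence at 613 nm | reagent = glucose with 1 mM ATP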
Hsp70 act = switches on Hsp70 transcription. HeLa Hsp70 promoter luciferase reporter, luminescence; scaled: vehicle 0, proteasome-inhibitor control 100%. activation, % at 10 µM. 0.04% of 200,000 active;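 active means activation above the mean across all tested compounds plus 3 SD, cutoff set per campaign, cut at about 5.5% in these data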;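 further: 100% = MG132 at 30 µM as the positive control and 0% = DMSO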
Active calls of the source: *.

What do the screens show for `Cc1csc(=O)n1CCC(=O)OCC(=O)c1ccc(Br)cc1`?
HSF-1 act: 11.4; HSF1 inhib: 1.7; HKDC1 inhibitor: 0.1

What do the screens show for `O=S(=O)(/N=C(/c1ccccc1Cl)N1CCOCC1)c1ccccc1`?
HSF-1 act: -68.2; HSF1 inhib: -58.0*; HSP90 inh: -2.5; TbHK1 inh: -3.4; HKDC1 inhibitor: 2.8; Hsp70 act: 0.0

Results for Cc1nnc(SCC(=O)Nc2cccc(S(=O)(=O)NC3=NCCCCC3)c2)n1Cc1ccccc1 ?
HSF-1 act: -3.9; HSF1 inhib: -2.7; HSP90 inh: 6.2; TbHK1 inh: 7.4; HKDC1 inhibitor: -10.7; Hsp70 act: 0.0

What do the screens show for `COc1ccc(C)cc1NS(=O)(=O)c1ccc2c(c1)N(C)CCO2`?
HSF-1 act: 12.0; HSF1 inhib: 9.1; HSP90 inh: 0.8; HKDC1 inhibitor: 2.0

How did O=C(NC(=S)N1CCN(c2ccc(C(F)(F)F)cc2[N+](=O)[O-])CC1)c1cccs1 do in these assays?
HSF-1 act: -93.6; HSF1 inhib: -93.6*; HSP90 inh: -3.1; TbHK1 inh: 6.9; HKDC1 inhibitor: -5.4; Hsp70 act: -0.2

How did S=C1CC2CCCC(C2)N1 (configuration not stated) do in these assays?
HKDC1 inhibitor: -0.4

What do the screens show for `CC(=O)Nc1cccc(C(=O)OCC(=O)N2CCC(c3ccccc3)=N2)c1`?
HSF-1 act: 25.4; HSF1 inhib: 9.4; HKDC1 inhibitor: -4.4

How did Cc1cccc(CS(=O)(=O)c2ncc(Cl)c(C(=O)NCc3ccccc3)n2)c1 do in these assays?
HSF-1 act: 326.6*; HSF1 inhib: 346.1; HSP90 inh: 4.3; HKDC1 inhibitor: -0.8

What do the screens show for `COc1ccc(OCc2cc(-c3ccc(Cl)cc3)no2)cc1`?
HSF-1 act: -39.7; HSF1 inhib: -20.9; HSP90 inh: -3.1; TbHK1 inh: -3.0; HKDC1 inhibitor: -4.0; Hsp70 act: -0.2

What do the screens show for `COc1ccc(/C=C/C(=O)Nc2cc(=O)n(C)c(=O)n2C)cc1`?
HSF-1 act: 59.9*; HSF1 inhib: 27.5; HSP90 inh: -4.0; TbHK1 inh: -31.5; HKDC1 inhibitor: -7.7; Hsp70 act: -0.3

How did COCCCn1c(SCC(=O)N2CCOCC2)nc2cc(Cl)ccc2c1=O do in these assays?
HKDC1 inhibitor: -5.9

What do the screens show for `O=C(CN1C(=O)/C(=C\c2cccc(Cl)c2)Sc2ccccc21)NCCCN1CCOCC1`?
HSF-1 act: 90.4*; HSF1 inhib: 49.8; HSP90 inh: 0.1; HKDC1 inhibitor: -2.9

How did C=C(C)CNC(=S)Nc1nc2c(cc1C(=O)OCC)CCCC2 do in these assays?
HSF-1 act: 59.8*; HSF1 inhib: 35.9; HSP90 inh: -2.5; TbHK1 inh: 21.2; HKDC1 inhibitor: -4.0; Hsp70 act: -0.6

Results for Cc1ccc(OCc2nc(-c3ccccc3)no2)c(C)c1 ?
HSF-1 act: 109.0*; HSF1 inhib: 56.1; HSP90 inh: -4.9; TbHK1 inh: 3.8; HKDC1 inhibitor: 4.3; Hsp70 act: 0.5

Results for CC(C)(C)c1nc(SCC(=O)Nc2ccc(N3CCOCC3)cc2)c2ccccc2n1 ?
HSF-1 act: 58.4*; HSF1 inhib: 27.3; HSP90 inh: 0.0; TbHK1 inh: 2.3; HKDC1 inhibitor: 0.1; Hsp70 act: -0.3

How did COc1cc2ccccc2cc1C(=O)OCC(=O)N(CC(C)C)c1c(N)n(Cc2ccccc2)c(=O)[nH]c1=O do in these assays?
HSF-1 act: -1.0; HSF1 inhib: -0.5; HKDC1 inhibitor: 3.5

Results for Fc1ccc(Nc2c(-c3ccco3)nc3ccccn23)cc1 ?
HSF-1 act: 61.9*; HSF1 inhib: 32.5; HSP90 inh: -10.1; TbHK1 inh: 23.5; HKDC1 inhibitor: -1.4; Hsp70 act: -0.3

Results for CCC(=O)Nc1ccc2c(c1)ncn2-c1ccc(C)cc1 ?
HSF-1 act: 52.6*; HSF1 inhib: 25.8; HSP90 inh: -3.9; TbHK1 inh: 0.5; HKDC1 inhibitor: -0.5; Hsp70 act: 0.1

What do the screens show for `O=[N+]([O-])c1ccccc1CNCCCCCO`?
HKDC1 inhibitor: -2.2

What do the screens show for `CCc1ccc(NC(=S)Nc2ccc(S(=O)(=O)Nc3ncccn3)cc2)cc1`?
HSF-1 act: -50.6; HSF1 inhib: -55.6*; HSP90 inh: -0.2; TbHK1 inh: 12.5; HKDC1 inhibitor: -3.5; Hsp70 act: 0.2

What do the screens show for `COC(=O)c1ccc(NS(=O)(=O)c2cc(-c3cc(C)no3)ccc2OC)cc1`?
HSF-1 act: -24.0; HSF1 inhib: -14.5; HSP90 inh: -5.2; HKDC1 inhibitor: -4.3

What do the screens show for `CC(OC(=O)Cn1[nH]c(=O)c2ccccc2c1=O)C(=O)c1ccccc1` (configuration not stated)?
HSF-1 act: -6.3; HSF1 inhib: 2.2; HSP90 inh: -0.8; HKDC1 inhibitor: 0.1

How did COc1ccc(S(=O)(=O)NCc2ccccn2)cc1 do in these assays?
HSF-1 act: -3.3; HSF1 inhib: -2.2; HSP90 inh: -1.0; TbHK1 inh: -1.4; HKDC1 inhibitor: -7.1; Hsp70 act: 0.3

What do the screens show for `CC(C)=CC1C(C(=O)NCCc2ccccc2)C1(C)C` (configuration not stated)?
HSF-1 act: 13.7; HSF1 inhib: 5.1; HKDC1 inhibitor: -0.5

Results for O=C(CSc1nnc(-c2ccc(F)cc2)c2ccccc12)Nc1cccc(Cl)c1 ?
HSF-1 act: 15.3; HSF1 inhib: 13.3; HSP90 inh: -2.4; TbHK1 inh: 2.2; HKDC1 inhibitor: -1.9; Hsp70 act: -0.4

What do the screens show for `COc1ccc(C(=S)Nc2ccc(N(C)C)cc2)cc1`?
HSF-1 act: 59.6*; HSF1 inhib: 28.9; HSP90 inh: 0.0; TbHK1 inh: -1.9; HKDC1 inhibitor: -0.5; Hsp70 act: -0.1

How did Nn1c(SCc2ccccc2)nnc1-c1ccco1 do in these assays?
HSF-1 act: -73.7; HSF1 inhib: -67.7*; HSP90 inh: -1.2; TbHK1 inh: 1.4; HKDC1 inhibitor: 4.4; Hsp70 act: -0.3

How did Cc1ccc(NC(=O)n2ncc3c(C)cccc32)c(C)c1 do in these assays?
HSF-1 act: 56.7*; HSF1 inhib: 16.8; HSP90 inh: -2.0; HKDC1 inhibitor: -4.0

How did CN(C)S(=O)(=O)c1ccc2nc(NC(=O)c3cccs3)sc2c1 do in these assays?
HSF-1 act: 28.2; HSF1 inhib: 15.7; HSP90 inh: 5.7; TbHK1 inh: -48.3; HKDC1 inhibitor: -2.6; Hsp70 act: 0.1

Results for Cc1cc([N+](=O)[O-])ccc1NC(=O)c1csc(C)c1C ?
HSF-1 act: 53.5*; HSF1 inhib: 23.6; HSP90 inh: -5.5; HKDC1 inhibitor: 3.5

Results for CC(C)c1ccc(/C=N/NC(=O)C2CCCC2)cc1 ?
HSF-1 act: 51.6*; HSF1 inhib: 26.7; HSP90 inh: -4.1; HKDC1 inhibitor: -3.2
